Sampled rows, rich in hits. Any-hit rate of the full collection: about 0.95%.
ASAP1 inh: inhibitors of human ASAP1 ArfGAP activity | AID 624377 | actives 0.19% (n = 360,000) | ASAP1-stimulated ARF1 GTP hydrolysis, GDP FP detection | inhibition, % at 16.5 µM; in the data active = inhibition above about 25%
CSN inh: CSN deneddylation inhibition | inhibition, % at 12.5 µM | AID 651999 | Purified CSN, SCF-Nedd8-OG deneddylation, fluorescence polarization | actives 0.38% (n = 360,000);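 active = pattern-corrected inhibition above about 35%, with an unprinted fluorescence ratio check between 0.5 and 1.5, limit read from the data, passing the limit was not always enough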
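Schedule: reaction 90 min, room temperature / Assay system: HEK293T-derived human Csn5 enzyme / Input: Csn5 at 0.24 nM final / Measure: inhibition of Csn5 cleavage, % / Control set: substrate-only high control, full reaction low control / Technique: fluorescence polarization of the substrate / Buffer or medium: Tris/NaCl/DTT buffer, pH 7.5 / Reagent: SCFSkp2-Nedd8OG substrate at 10 nM final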
ARFGAP1 inhibitor: inhibits rat ARF GTPase activating protein 1 | Q62848 | Arfgap1-stimulated ARF1 GTP hydrolysis, GDP FP detection | inhibition, % at 16.5 µM | actives 0.26% (n = 360,000);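 active = inhibition above a per-plate limit, mean inhibition of low control wells plus 3 SD, cut at about 25% in these data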
Target sequence (Q62848 1-136 limits assumed): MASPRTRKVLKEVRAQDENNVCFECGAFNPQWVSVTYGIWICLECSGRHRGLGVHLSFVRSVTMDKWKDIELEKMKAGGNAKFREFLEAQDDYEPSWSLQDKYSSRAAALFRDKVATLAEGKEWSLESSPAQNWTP
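material = rat Arfgap1 catalytic domain, aa 1-136 | also added = human ARF1(Δ1-17)-GTP substrate | compound dosing = one concentration, 16.5 µM, DMSO 1.26% | times = GTP hydrolysis reaction 2 h at 25 °C | measured by = FP, GDP Alexa 633 tracer displaced from anti-GDP antibody, 620/688 nm | evaluation = percent inhibition of Arfgap1-stimulated GTP hydrolysis | replication = single well per compound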
HNF4A DNA FP: change in binding of human HNF4 alpha to DNA; actives 0.3% (n = 360,000); AID 1224865; HNF4a-FITC DNA binding, fluorescence polarization, 1 h; P41235; activity change, % at 10 µM; in the data active = activity change above about 30%, passing the limit was not always enough
Target sequence (P41235 whole entry, looked up): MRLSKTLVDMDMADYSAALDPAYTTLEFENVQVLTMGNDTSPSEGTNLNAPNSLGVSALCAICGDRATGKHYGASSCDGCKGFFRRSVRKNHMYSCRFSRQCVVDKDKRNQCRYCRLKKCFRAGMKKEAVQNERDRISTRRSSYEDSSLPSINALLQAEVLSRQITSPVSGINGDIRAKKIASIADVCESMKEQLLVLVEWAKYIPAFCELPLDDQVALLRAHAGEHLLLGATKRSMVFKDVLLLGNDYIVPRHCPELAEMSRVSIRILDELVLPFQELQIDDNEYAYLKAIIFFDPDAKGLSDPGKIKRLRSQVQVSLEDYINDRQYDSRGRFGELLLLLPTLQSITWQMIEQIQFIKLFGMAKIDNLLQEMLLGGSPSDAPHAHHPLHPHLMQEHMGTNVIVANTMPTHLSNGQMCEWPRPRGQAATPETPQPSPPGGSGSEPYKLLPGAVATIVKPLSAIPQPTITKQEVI
CSN5 deneddyl: Csn5 (human) deneddylation inhibition, single-concentration validation | shares compounds with CSN inh | Csn5 deneddylation of SCF-Nedd8OG, fluorescence polarization, 90 min | inhibition, % at 16.6 µM | actives 62% (n = 540); in the data active = inhibition above about 50%
MMP-2 counter: counter-screen for CSN deneddylation inhibitors: human MMP-2 inhibition; shares compounds with CSN inh; recombinant MMP-2, FRET substrate fluorescence, 60 min; inhibition, % at 16.6 µM; actives 33% (n = 540);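 active = corrected plate-normalized z-score of 5 or more, or -5 or less, or inhibition of 15% or more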
Thrombin cntr: thrombin (bovine) inhibition, counter-screen for CSN hits. AID 720656. bovine thrombin cleavage of Ub4-pepOG, fluorescence polarization. shares compounds with CSN inh. inhibition, % at 16.6 µM. actives 49% (n = 540);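 active = inhibition at or above a set limit, with a fluorescence interference ratio between 0.5 and a set maximum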
HNF4a DNA conf: change in binding of human HNF4 alpha to DNA, retest; shares compounds with HNF4A DNA FP; HNF4A-FITC DNA binding, fluorescence polarization, 1 h; activity change, % at 12.5 µM; actives 99% (n = 210); AID 1224897; call rule not given here
Hits are given with their value; – = inactive; · = no result given.

SMILES	ASAP1 inh	CSN inh	ARFGAP1 inhibitor	HNF4A DNA FP	HNF4a DNA conf	others
N#Cc1cc(Oc2ccc3ccccc3c2)c(-n2nnc3ccccc32)cc1C#N	–	–	–	62	36
CSc1nsc(/C=C/Nc2ccc(F)cc2)c1C#N	–	–	–	51	46
Cc1cc(-c2nc3c4c5c(sc4[nH]c(=O)n3n2)CCC5)c(C)o1	·	36	·	–	·	CSN5 deneddyl=92;MMP-2 counter=–;Thrombin cntr=–
COC(=O)C1=C(C)N(Cc2ccc(Br)cc2)C(=S)NC1c1cccc(Br)c1 (stereo not drawn)	–	·	–	·	·
CSc1nnc(C)c(/C=C/Nc2ccc(C)cc2)n1	–	–	–	53	88
COc1cc(-c2cc(-c3ccc(N)cc3)[nH]c(=O)c2C#N)cc(OC)c1OC	–	–	–	55	83
O=C(NCC1CCCO1)c1cc(-c2ccncc2)nc2ccccc12 (stereo not drawn)	–	–	–	–	·
COc1ccc(/C=N/Nc2cc(N3CCOCC3)ncn2)c(OC)c1	–	–	–	–	·
CCC[C@@H]1CCCC/C=C\CCCC(=O)OCCN1C(=O)OC(C)(C)C	–	–	–	–	·
CN(Cc1ccc(Cl)cc1Cl)C(=O)C1CC(=O)N(Cc2ccco2)C1 (stereo not drawn)	–	–	–	–	·
Cc1ccc(NC(=O)c2cc(-c3ccccc3O)n[nH]2)cc1Cl	–	–	–	–	·
CN(Cc1ccccc1)C(=O)c1[nH]cnc1C(=O)Nc1ccccc1	–	–	–	–	·
CS(=O)(=O)Nc1ccc(C2=NN(S(C)(=O)=O)C(c3ccccc3)C2)cc1 (stereo not drawn)	–	–	–	–	·
CS(=O)(=O)C1=NSC2=NC(=O)/C(=C\c3cccn3-c3ccc(Cl)cc3)C(=N)N21	–	100	–	–	·	CSN5 deneddyl=–;MMP-2 counter=26;Thrombin cntr=50
CCN1/C(=N\N)c2cccc3cccc1c23	–	51	–	57	72
CCC(=O)N(Cc1cc(=O)[nH]c2ccccc12)c1ccccc1OC	–	–	–	–	·
O=C(N/N=C/C=C/c1ccccc1[N+](=O)[O-])c1ccncc1	–	–	–	–	·
COc1cc(/C=C(/C#N)c2nc3ccccc3c(=O)[nH]2)ccc1O	–	80	–	47	58
CSc1nsc(/C=C/Nc2ccc(Cl)cc2)c1C#N	–	–	–	40	61
CN(C)c1ccc(/C=C2\SC(N3CCCCC3)=NC2=O)cc1	–	84	–	–	·	CSN5 deneddyl=63;MMP-2 counter=–;Thrombin cntr=78
CCOC(=O)c1c(C)c(C)n2c1NC(=O)C2	–	–	–	57	65
CN(c1cccnc1)c1ccc(NC(=O)CCc2c[nH]c3ccccc23)cc1Br	–	·	–	·	·
Cc1ccc(C)c(N(CC(=O)N/N=C/c2ccc(-c3ccc([N+](=O)[O-])cc3)o2)S(=O)(=O)c2ccccc2)c1	–	44	–	93	54
COc1nnc(-c2ccc(N3CCOCC3)c(NC(C)=O)c2)c2ccccc12	–	–	–	–	·
O=C(c1cc2ccccc2o1)N1CCN(C/C=C/c2ccccc2)CC1	–	–	–	–	·
SMILES	ASAP1 inh	CSN inh	ARFGAP1 inhibitor	HNF4A DNA FP	HNF4a DNA conf	others
CN(C)c1ccc(CNC(=O)/C=C/[C@H]2O[C@@H](n3ccc(=O)[nH]c3=O)[C@H](O)[C@@H]2O)cc1	–	–	–	–	·
CCC1Nc2ncnc(N3CCCCC3)c2N(Cc2ccc(Br)cc2)C1=O (stereo not drawn)	–	–	–	–	·
COC(=O)C1=C(C)N(Cc2ccccc2C(F)(F)F)C(=NCc2cccc(C(F)(F)F)c2)NC1c1ccc(C(F)(F)F)cc1 (stereo not drawn)	–	·	–	·	·
Cc1nc2sc3c(c2c(=O)[nH]1)CCC3	–	–	–	–	·
CCCCn1c(/N=C/c2ccc(N(C)C)cc2)nc2ccccc21	–	–	–	49	81
N#C/C(=C/c1ccc(-c2ccc([N+](=O)[O-])cc2)o1)c1nnc(N2CCOCC2)n1-c1ccccc1	–	–	–	48	38
CCN(CC)CCNC(=O)c1cn(-c2ccccc2)nc1-c1cccs1	–	–	–	–	·
Cc1ccc(Nc2nc(Cl)c(C=O)s2)cc1Cl	–	–	–	44	44
O=C(/C=C/c1ccco1)Nc1cccc(C(=O)Nc2ccccc2C(=O)O)c1	–	42	–	–	·	CSN5 deneddyl=54;MMP-2 counter=–;Thrombin cntr=–
N#Cc1ccsc1NC(=O)c1ccc2ncsc2c1	–	59	–	69	77
COc1ccccc1-n1cnc2c(c1=O)c1nc3ccccc3nc1n2-c1ccc(C)cc1	–	47	–	–	·	CSN5 deneddyl=99;MMP-2 counter=–;Thrombin cntr=–
O=C(CSc1nnc(CNC(=O)C23CC4CC(CC(C4)C2)C3)n1-c1ccccc1)Nc1ccc(F)cc1	–	–	–	–	·
CC(=O)Nc1ccc(Nc2nccc(C)n2)cc1	–	–	–	–	·
CC(=O)Nc1ccc(NC(=O)c2cc(=O)c3ccc(C)cc3o2)cc1	–	–	–	–	·
COc1ccccc1Nc1nc(Cl)c(C=O)s1	–	38	–	50	89
COC1C(CO)OC(n2c3c(Cl)cccc3c3c4c(c5c6cccc(Cl)c6[nH]c5c32)C(=O)NC4=O)C(O)C1O (stereo not drawn)	–	80	–	–	·	CSN5 deneddyl=197;MMP-2 counter=–;Thrombin cntr=–
CC(=O)N(c1ccc2oc(=O)sc2c1)S(=O)(=O)c1cccs1	–	–	–	–	·
CSc1nsc(/C=C/Nc2cccc(Cl)c2)c1C#N	–	–	–	40	41
CC(=O)c1ccc(OCc2cc(C(=O)N3CCC[C@H]3CO)no2)cc1	–	–	–	–	·
CCN(CC)CCNC(=O)c1cc2c(-c3ccc(Cl)cc3)nn(C)c2s1	–	–	–	–	·
O=Cc1sc(Nc2ccccc2)nc1Cl	–	–	–	37	59
Cc1cccc(CN(C)C[C@@H]2OCc3cnnn3CCCC(=O)N([C@H](C)CO)C[C@H]2C)c1	–	–	–	–	·
O=C(C1=C(O)C(=O)N(c2nc3ccc(Cl)cc3s2)C1c1ccco1)c1ccco1 (stereo not drawn)	–	44	–	–	·	CSN5 deneddyl=53;MMP-2 counter=–;Thrombin cntr=15
COc1ccc2[nH]cc(/C=C/c3cc[n+](C)cc3)c2c1	–	–	–	52	114
O=[N+]([O-])c1ccc(-c2ccc(/C=N/Nc3nc(N4CCCC4)nc(N4CCCC4)n3)o2)cc1	–	–	–	33	35
COc1ccc(OCCNc2cc(Cl)ccc2[N+](=O)[O-])cc1	–	47	–	51	67
C#CCN(C[C@H]1[C@H](OC(=O)NCc2ccc(OC)c(OC)c2)[C@H](OC(=O)NCc2ccc(OC)c(OC)c2)C[C@@H](C(=O)OC)[C@H]1C(=O)OC)S(=O)(=O)c1ccc(C)cc1	–	–	–	–	·
N#CCC(=O)Nc1ccc(C(=O)OCC(=O)NC(=O)NCc2ccco2)cc1	–	36	–	34	40
